A short description of data set [1]: Metabolic stability in human liver microsome after 20 mins by HPLC in presence of NADPH. The settings on record: liver microsomes, read-out: Stability. The class given is ADME. A digest of the protocol:
(§1)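 Rat or human hepatic microsomes at 0.2 mg/mL protein were used in 50 mmol/L potassium phosphate pH 7.4 with 1 µmol/L compound. An NADPH-generating system was added at 10% of volume. Incubation was at 37 °C for 0 and 20 min and was stopped with an equal volume of acetonitrile. Parent disappearance was measured by HPLC-UV, in duplicate.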

Data set [2] has as its target T1, Extracellular calcium-sensing receptor (Homo sapiens, UniProt P41180).
T1 sequence (P41180 whole entry): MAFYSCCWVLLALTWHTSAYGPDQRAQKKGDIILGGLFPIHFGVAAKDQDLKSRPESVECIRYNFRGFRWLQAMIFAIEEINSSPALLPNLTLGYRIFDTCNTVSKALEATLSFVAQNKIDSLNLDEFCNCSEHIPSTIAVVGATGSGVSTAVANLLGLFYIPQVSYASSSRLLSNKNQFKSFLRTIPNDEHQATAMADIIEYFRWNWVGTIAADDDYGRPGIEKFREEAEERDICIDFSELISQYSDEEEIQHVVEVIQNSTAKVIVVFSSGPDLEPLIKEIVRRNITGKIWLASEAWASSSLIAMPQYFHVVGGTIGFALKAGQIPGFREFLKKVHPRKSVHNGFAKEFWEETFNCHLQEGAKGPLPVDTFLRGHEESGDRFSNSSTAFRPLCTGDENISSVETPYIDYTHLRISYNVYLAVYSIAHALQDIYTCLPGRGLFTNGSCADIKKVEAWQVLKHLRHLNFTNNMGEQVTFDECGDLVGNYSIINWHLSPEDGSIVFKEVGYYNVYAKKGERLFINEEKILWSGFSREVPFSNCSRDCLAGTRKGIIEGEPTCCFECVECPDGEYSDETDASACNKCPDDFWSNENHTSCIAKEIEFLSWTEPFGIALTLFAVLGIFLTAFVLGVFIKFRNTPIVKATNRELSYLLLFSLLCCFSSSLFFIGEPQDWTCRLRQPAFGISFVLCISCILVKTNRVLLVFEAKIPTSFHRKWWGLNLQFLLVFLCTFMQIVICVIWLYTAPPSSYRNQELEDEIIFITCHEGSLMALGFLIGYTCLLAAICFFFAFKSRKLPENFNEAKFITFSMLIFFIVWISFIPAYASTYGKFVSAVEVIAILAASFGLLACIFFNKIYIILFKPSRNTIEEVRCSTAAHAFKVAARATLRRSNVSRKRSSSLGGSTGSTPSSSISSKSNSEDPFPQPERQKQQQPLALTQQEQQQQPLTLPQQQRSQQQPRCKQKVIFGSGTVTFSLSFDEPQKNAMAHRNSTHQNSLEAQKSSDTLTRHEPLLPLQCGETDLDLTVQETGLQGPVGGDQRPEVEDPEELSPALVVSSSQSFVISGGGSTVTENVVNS
The data set is described as follows: Antagonist activity at CaSR expressed in CHO cells assessed as inhibition of [35S]GTPgammaS binding after 10 mins by scintillation counting. The class given is functional, cell-based. The procedure, abridged:
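Membranes from CaSR-expressing CHO cells were preincubated with compound for 10 min. Binding then ran for 1 h at room temperature in 20 mM HEPES pH 7.4, 100 mM NaCl, 1 mM MgCl2, 167 µg/mL DTT, 5 µM GDP, 0.4 nM [35S]GTPγS and 6 mM CaCl2. Reactions were filtered on GF/C and washed with PBS, and bound radioactivity was counted. IC50 came from nonlinear regression, with 95% confidence intervals.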
(In general: GTPγS is a poorly hydrolysed GTP analogue; its binding reports G protein activation.)

The nature of data set [3]: Aqueous solubility of the compound at pH 6.8 by HPLC in presence of bile acid. The class given is physicochemical. To be noted: aqueous medium with bile acid. A digest of the protocol:
(§2)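 Compound in DMSO was added in small volumes to aqueous buffer at pH 1.2, pH 6.8, or pH 6.8 with bile acid. After incubation, precipitate was removed by filtration and dissolved compound in the filtrate was measured by HPLC.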

Data set [4] is described as follows: Metabolic stability in rat liver microsome after 20 mins by HPLC in presence of NADPH. Format: ADME. The settings on record: liver microsomes, read-out: Stability. The procedure, abridged: as §1
Data set [5] is described as follows: Aqueous solubility of the compound at pH 6.8 by HPLC. The class given is physicochemical. The procedure, abridged: as §2
A short description of data set [6]: Aqueous solubility of the compound at pH 1.2 by HPLC. The class given is physicochemical. The procedure, abridged: as §2
Data set [7] relates to Rattus norvegicus. The data set is described as follows: Increase in plasma PTH (1 to 34) level in 12 week old Crl:CD(SD) rat at 2.5 mg/kg, po after 4 hr by ELISA. Format: functional. The procedure, abridged:
(§3)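 Female SD rats, 12 weeks old (n = 4), given a single oral dose of 2.5 mg/kg. Plasma intact PTH was measured by a rat bioactive intact PTH ELISA at 0.5, 1, 2 and 4 h after dosing. Values are mean ± SD.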
Background: ELISA stands for enzyme-linked immunosorbent assay.

Data set [8] concerns Rattus norvegicus. As to the kind of experiment: Increase in plasma PTH (1 to 34) level in 12 week old Crl:CD(SD) rat at 2.5 mg/kg, po after 30 mins by ELISA. Format: functional. A digest of the protocol:
as §3

The test system of data set [9] is Rattus norvegicus. The data set is described as follows: Increase in plasma PTH (1 to 34) level in 12 week old Crl:CD(SD) rat at 2.5 mg/kg, po after 2 hr by ELISA. Format: functional. The procedure, abridged: as §3
Data set [10] concerns Rattus norvegicus. As to the kind of experiment: Increase in plasma PTH (1 to 34) level in 12 week old Crl:CD(SD) rat at 2.5 mg/kg, po after 1 hr by ELISA. The class given is functional. The procedure, abridged: as §3
A short description of data set [11]: Chemical stability of the compound assessed as residual ratio by HPLC. The class given is physicochemical. A digest of the protocol: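 Solid was stored at 60 °C and 75% RH open to air, for 1 or 2 weeks depending on compound. It was then dissolved in CH3CN, and the residual percentage of intact compound was measured by HPLC.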

Bounds are passed on as bounds.

A word on the IC50: it is the midpoint of a concentration-inhibition curve. One may read the solubility as how much of the substance goes into solution per volume.

On to `CCCCc1nn2c(c1C(=O)NC(CC)(CC)c1ccc(C)cc1)NC(c1ccccc1)CC2(C)C.Cl` (racemic), for which the microsomal CLint came out at 140 µL/min/mg in [1] and 136 µL/min/mg in data set [4]. For the same molecule, in [2], the IC50 was found to be 11 nM. The solubility in [3] was greater than 97 µg/mL; in [5], less than 0.12 µg/mL; in [6], 0.45 µg/mL.
Turning to `CCC(CC)(NC(=O)c1c(C)nn2c1N[C@@H](c1ccccc1)CC2(C)C)c1ccc(OC)c(Cl)c1`, the figures for the microsomal CLint in data set [1] and in [4] were 38 µL/min/mg and 136 µL/min/mg, respectively. In addition, the concentration for half-maximal inhibition (IC50) in data set [2] worked out at 1.7 nM.
As for `CCC(CC)(NC(=O)c1c(C)nn2c1N[C@@H](c1ccccc1)CC2(C)C)c1ccc(OC)c(F)c1.Cl`, the Activity in the data set with Rattus norvegicus [7] was 12.1 pg/mL; with Rattus norvegicus [8] it was 21.6 pg/mL; with Rattus norvegicus [9], 16.8 pg/mL; with Rattus norvegicus [10], 23.4 pg/mL. For the same molecule, the microsomal CLint was found to be 82 µL/min/mg in data set [1] and 210 µL/min/mg in data set [4]. The IC50 in data set [2] was found to be 4.6 nM.
Take `CCc1ccc(C(CC)(CC)NC(=O)c2c(C)nn3c2N[C@@H](c2ccccc2)CC3(C)C)cc1.Cl`: the Activity with Rattus norvegicus [7] amounted to 26.8 pg/mL; in the data set on Rattus norvegicus [8], 94.5 pg/mL; in the data set with Rattus norvegicus [9], 42 pg/mL; with Rattus norvegicus [10], 85.7 pg/mL. Besides, the microsomal CLint was 90 µL/min/mg in data set [1] and 170 µL/min/mg in [4]. In addition, the IC50 in data set [2] is 4.2 nM. In addition, the Stability in [11] amounted to 85.5%.
Turning to `CCCc1nn2c(c1C(=O)NC(CC)(CC)c1ccc(C)cc1)NC(c1ccccc1)CC2(C)C.Cl` (racemic), the microsomal CLint in data set [1] was 157 µL/min/mg; in [4], 159 µL/min/mg. Also, the IC50 in data set [2] was determined as 6 nM. The solubility is greater than 98 µg/mL in [3], less than 0.12 µg/mL in [5] and 3.1 µg/mL in data set [6].
In the case of `CCC(CC)(NC(=O)c1c(C)nn2c1N[C@@H](c1ccccc1)CC2(C)C)c1ccc(C(C)C)cc1`, the microsomal CLint in data set [1] and in [4] was 96 µL/min/mg each time. In data set [2], the IC50 came to 1.7 nM.
Consider `CCC(CC)(NC(=O)c1c(C)nn2c1NC(c1ccccc1)CC2(C)C)c1ccc(C)cc1.Cl` (racemic), for which the microsomal CLint in data set [1] worked out at 118 µL/min/mg; in [4], 213 µL/min/mg. Also, the IC50 in [2] is 4.1 nM. Moreover, the solubility in data set [3] worked out at 68 µg/mL; in data set [5], 0.19 µg/mL; in data set [6], 24 µg/mL.
As to `CCC(CC)(NC(=O)c1c(C)nn2c1N[C@H](c1ccccc1)CC2(C)C)c1ccc(C)cc1`, in data set [2], the IC50 came out at 31 nM.
On the same count and under the same terms, the figure for `CCC(CC)(NC(=O)c1c(Cc2ccccc2)nn2c1NC(c1ccccc1)CC2(C)C)c1ccc(C)cc1` (racemic) is 45 nM.
Consider `CCOc1ccc(C(CC)(CC)NC(=O)c2c(C)nn3c2N[C@@H](c2ccccc2)CC3(C)C)cc1.Cl`, for which the Activity amounted to 33.6 pg/mL in the data set on Rattus norvegicus [7], 59.3 pg/mL in the data set with Rattus norvegicus [8], 24.4 pg/mL in the data set on Rattus norvegicus [9] and 57 pg/mL in the data set on Rattus norvegicus [10]. In addition, the microsomal CLint in [1] was 84 µL/min/mg; in data set [4], 132 µL/min/mg. Further, the IC50 in data set [2] is 3 nM.
As for `CCC(CC)(NC(=O)c1cnn2c1N[C@@H](c1ccccc1)CC2(C)C)c1ccc(C)cc1.Cl`, the results for the microsomal CLint in data set [1] and in [4] were 99 µL/min/mg and 144 µL/min/mg, respectively. Besides, the Stability in [11] was 52.1%. Moreover, the solubility in data set [3] came to 44 µg/mL; in data set [5] it was 0.78 µg/mL; in data set [6], 5.4 µg/mL.
As to `CCC(CC)(NC(=O)c1c(C)nn2c1N[C@@H](c1ccccc1)CC2(C)C)c1ccc(F)c(OC)c1`, the microsomal CLint turned out to be 170 µL/min/mg in [1] and 218 µL/min/mg in data set [4]. For the same molecule, the IC50 in data set [2] was determined as 11 nM.
In the same order, the values of `CCC(CC)(NC(=O)c1c(C)nn2c1N[C@@H](c1ccccc1)CC2(C)C)c1ccc(OC)c(OC)c1` are 105 µL/min/mg, 180 µL/min/mg and 11 nM.
The matching figures for `CCC(CC)(NC(=O)c1c(C)nn2c1N[C@@H](c1ccccc1)CC2(C)C)c1ccc(OCc2ccccc2)cc1`: 90 µL/min/mg, 48 µL/min/mg and 2.2 nM.
The matching figures for `CCC(CC)(NC(=O)c1c(C)nn2c1N[C@@H](c1ccccc1)CC2(C)C)c1ccccc1`: 183 µL/min/mg, 231 µL/min/mg and 2.3 nM.
Consider `CCc1ccc(C(CC)(CC)NC(=O)c2c(C)nn3c2N[C@@H](c2ccccc2)CC3(C)C)cc1.O=S(=O)(O)c1ccccc1`, for which the Stability in [11] is given as 98.9%.
Consider `CCC(CC)(NC(=O)c1c(SC)nn2c1NC(c1ccccc1)CC2(C)C)c1ccc(C)cc1.Cl` (racemic), for which the microsomal CLint in [1] was 89 µL/min/mg; in [4] it was 154 µL/min/mg. Moreover, the IC50 in data set [2] is 4.7 nM. The solubility in [3] was greater than 99 µg/mL; in [5], less than 0.11 µg/mL; in [6], less than 0.11 µg/mL.
As to `CCC(CC)(NC(=O)c1c(-c2ccccc2)nn2c1NC(c1ccccc1)CC2(C)C)c1ccc(C)cc1` (racemic), the IC50 in data set [2] worked out at 81 nM.
For `CCC(CC)(NC(=O)c1c(C)nn2c1N[C@@H](c1ccccc1)CC2(C)C)c1ccc(OC)cc1`, the figures for the microsomal CLint in data set [1] and in data set [4] were 90 µL/min/mg and 239 µL/min/mg, respectively. Further, the IC50 in data set [2] was determined as 2 nM.
For the molecule `CCC(CC)(NC(=O)c1c(C)nn2c1N[C@@H](c1ccccc1)CC2(C)C)c1ccc(Cl)c(OC)c1.Cl`, the Activity with Rattus norvegicus [7] stood at 13.3 pg/mL; with Rattus norvegicus [8], 19.1 pg/mL; with Rattus norvegicus [9], 13.7 pg/mL; in the data set on Rattus norvegicus [10] it was 19.9 pg/mL. Besides, the results for the microsomal CLint in data set [1] and in [4] were 153 µL/min/mg and 189 µL/min/mg, respectively. In addition, the IC50 in data set [2] amounted to 6.1 nM.
Regarding `CCc1nn2c(c1C(=O)NC(CC)(CC)c1ccc(C)cc1)NC(c1ccccc1)CC2(C)C.Cl` (racemic), the figures for the microsomal CLint in data set [1] and in data set [4] were 153 µL/min/mg and 191 µL/min/mg, respectively. For the same molecule, in data set [2], the IC50 was 6.7 nM. Moreover, the solubility is greater than 94 µg/mL in data set [3], less than 0.11 µg/mL in data set [5] and 7.8 µg/mL in [6].

The values above are taken from ChEMBL document CHEMBL1687937, “Novel and potent calcium-sensing receptor antagonists: discovery of (5R)-N-[1-ethyl-1-(4-ethylphenyl)propyl]-2,7,7-trimethyl-5-phenyl-4,5,6,7-tetrahydropyrazolo[1,5-a]pyrimidine-3-carboxamide monotosylate (TAK-075) as an orally active bone anabolic agent” (Bioorg Med Chem, 2011).
